Laboratory results reported in BindingDB's records for doi:10.1021/jm050754u (Abbott Laboratories, 2006).

target: Bcl-2-like protein 1 (Homo sapiens, UniProt Q07817); assay: Activity towards mouse FL5.12 cell line transfected with Bcl-XL in presence of gelatin
Summary of the method: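 Bcl-XL-transfected murine FL5.12 (IL-3 dependent) grown in RPMI with 10% FBS and WEHI-3B conditioned medium as the IL-3 source. Switched to IL-3-depleted, FBS-free medium for 2 days. Then placed in gelatin assay medium (3.4 mg/mL bovine gelatin) or 3% FBS assay medium. Serial compound dilutions added for 24 h. Viability read by MTS or CellTiter-Glo; duplicate values per determination; EC50.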

Chain of Bcl-2-like protein 1 (Q07817 whole entry): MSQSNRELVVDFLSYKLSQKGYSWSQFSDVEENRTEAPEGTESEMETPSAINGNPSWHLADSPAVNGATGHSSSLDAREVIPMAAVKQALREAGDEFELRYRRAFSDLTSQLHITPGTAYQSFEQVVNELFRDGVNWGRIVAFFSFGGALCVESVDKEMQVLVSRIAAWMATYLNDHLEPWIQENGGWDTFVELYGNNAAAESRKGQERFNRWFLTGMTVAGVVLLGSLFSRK

| SMILES | EC50 [nM] |
| --- | --- |
| COc1cc(CCCN2CCOCC2)ccc1-c1ccc(C(=O)NS(=O)(=O)c2ccc(N[C@H](CCCCN)CSc3ccccc3)c([N+](=O)[O-])c2)cc1 [4-((R)-5-amino-1-phenylsulfanylmethylpentylamino)-N-[2'-methoxy-4'-(3-morpholin-4-ylpropyl)biphenyl-4-carbonyl]-3-nitrobenzenesulfonamide] | 3050 |

target: not listed separately; assay: Activity towards mouse FL5.12 cell line transfected with Bcl-XL in presence of gelatin

| SMILES | EC50 [nM] |
| --- | --- |
| CN(C)CCC[C@H](CSc1ccccc1)Nc1ccc(S(=O)(=O)NC(=O)c2ccc(N3CCC(C)(C)CC3)cc2)cc1[N+](=O)[O-] [4-((R)-4-dimethylamino-1-phenylsulfanylmethylbutylamino)-N-[4-(4,4-dimethylpiperidin-1-yl)benzoyl]-3-nitrobenzenesulfonamide] | 2000 |
| CC1(C)CCN(c2ccc(C(=O)NS(=O)(=O)c3ccc(N[C@H](CCCCN)CSc4ccccc4)c([N+](=O)[O-])c3)cc2)CC1 [4-((R)-5-amino-1-phenylsulfanylmethylpentylamino)-N-[4-(4,4-dimethylpiperidin-1-yl)benzoyl]-3-nitrobenzenesulfonamide] | 4130 |
| CN(C)CCCC[C@H](CSc1ccccc1)Nc1ccc(S(=O)(=O)NC(=O)c2ccc(N3CCC(C)(C)CC3)cc2)cc1[N+](=O)[O-] [4-((R)-5-dimethylamino-1-phenylsulfanylmethylpentylamino)-N-[4-(4,4-dimethylpiperidin-1-yl)benzoyl]-3-nitrobenzenesulfonamide] | 1080 |
| CN(C)CC[C@@H](CSc1ccccc1)Nc1ccc(S(=O)(=O)NC(=O)c2ccc(N3CCC(C)(C)CC3)cc2)cc1[N+](=O)[O-] [4-((S)-3-dimethylamino-1-phenylsulfanylmethylpropylamino)--[4-(4,4-dimethylpiperidin-1-yl)benzoyl]-3-nitrobenzenesulfonamide] | 9500 |
| CN(C)C(=O)C[C@H](CSc1ccccc1)Nc1ccc(S(=O)(=O)NC(=O)c2ccc(N3CCC(C)(C)CC3)cc2)cc1[N+](=O)[O-] [(R)-3-{4-[4-(4,4-dimethylpiperidin-1-yl)benzoylsulfamoyl]-2-nitrophenylamino}-N,N-dimethyl-4-phenylsulfanylbutyramide] | 2140 |
| CC1(C)CCN(c2ccc(C(=O)NS(=O)(=O)c3ccc(N[C@H](CCN4CCOCC4)CSc4ccccc4)c([N+](=O)[O-])c3)cc2)CC1 [N-[4-(4,4-dimethylpiperidin-1-yl)benzoyl]-4-((R)-3-morpholin-4-yl-1-phenylsulfanylmethylpropylamino)-3-nitrobenzenesulfonamide] | 368 |

Next, values leading:

| EC50 [nM] | SMILES |
| --- | --- |
| 399 | COc1cc(CCCN2CCOCC2)ccc1-c1ccc(C(=O)NS(=O)(=O)c2ccc(N[C@H](CCN(C)C)CSc3ccccc3)c([N+](=O)[O-])c2)cc1 [4-((R)-3-dimethylamino-1-phenylsulfanylmethylpropylamino)-N-[2'-methoxy-4'-(3-morpholin-4-ylpropyl)biphenyl-4-carbonyl]-3-nitrobenzenesulfonamide] |
| 3010 | COc1cc(CCCN2CCOCC2)ccc1-c1ccc(C(=O)NS(=O)(=O)c2ccc(N[C@H](CCCN(C)C)CSc3ccccc3)c([N+](=O)[O-])c2)cc1 [4-((R)-4-Dimethylamino-1-phenylsulfanylmethylbutylamino)-N-[2'-methoxy-4'-(3-morpholin-4-ylpropyl)biphenyl-4-carbonyl]-3-nitrobenzenesulfonamide] |
| 1200 | COc1cc(CCCN2CCOCC2)ccc1-c1ccc(C(=O)NS(=O)(=O)c2ccc(N[C@H](CCCCN(C)C)CSc3ccccc3)c([N+](=O)[O-])c2)cc1 [4-((R)-5-dimethylamino-1-phenylsulfanylmethylpentylamino)-N-[2'-methoxy-4'-(3-morpholin-4-ylpropyl)biphenyl-4-carbonyl]-3-nitrobenzenesulfonamide] |
| 32500 | COc1cc(CCCN2CCOCC2)ccc1-c1ccc(C(=O)NS(=O)(=O)c2ccc(N[C@@H](CCN(C)C)CSc3ccccc3)c([N+](=O)[O-])c2)cc1 [4-((S)-3-dimethylamino-1-phenylsulfanylmethylpropylamino)-N-[2'-methoxy-4'-(3-morpholin-4-ylpropyl)biphenyl-4-carbonyl]-3-nitrobenzenesulfonamide] |
| 1280 | COc1cc(CCCN2CCOCC2)ccc1-c1ccc(C(=O)NS(=O)(=O)c2ccc(N[C@@H](CSc3ccccc3)CC(=O)N(C)C)c([N+](=O)[O-])c2)cc1 [(R)-3-(4-{[2'-methoxy-4'-(3-morpholin-4-ylpropyl)biphenyl-4-carbonyl]sulfamoyl}-2-nitrophenylamino)-N,N-dimethyl-4-phenylsulfanylbutyramide] |
| 382 | COc1cc(CCCN2CCOCC2)ccc1-c1ccc(C(=O)NS(=O)(=O)c2ccc(N[C@H](CCN3CCOCC3)CSc3ccccc3)c([N+](=O)[O-])c2)cc1 [N-[2'-methoxy-4'-(3-morpholin-4-ylpropyl)biphenyl-4-carbonyl]-4-((R)-3-morpholin-4-yl-1-phenylsulfanylmethylpropylamino)-3-nitrobenzenesulfonamide] |
| 4200 | CC1(C)CCN(c2ccc(C(=O)NS(=O)(=O)c3ccc(N[C@@H](CCN4CCOCC4)CSc4ccccc4)c([N+](=O)[O-])c3)cc2)CC1 [N-[4-(4,4-dimethylpiperidin-1-yl)benzoyl]-4-((S)-3-morpholin-4-yl-1-phenylsulfanylmethylpropylamino)-3-nitrobenzenesulfonamide] |
